These results are taken from ChEMBL document CHEMBL2040844, “Anthranilic acid-based diamides derivatives incorporating aryl-isoxazoline pharmacophore as potential anticancer agents: design, synthesis and biological evaluation” (Eur J Med Chem, 2012).

Each structure is given as a SMILES string.

Assay [1] concerns NCI-H460. The assay can be described thus: Cytotoxicity against human NCI-H460 cells after 72 hrs by MTT assay. Format: functional, cell-based. As to conditions: NCI-H460, 72 h. The essentials:
(§1)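 MTT assay. Cells were seeded at 2 × 10⁴ per well, grown to subconfluence, then exposed to serial dilutions of compound in test medium for 72 h at 37 °C in humidified 5% CO₂. MTT was added for 4 h, formazan was dissolved in DMSO, and absorbance was read at 570 nm. IC50 values were derived from dose-response. Triplicate wells, three independent experiments; 5-FU served as positive control.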

For assay [2], the system named is SGC-7901. The assay can be described thus: Growth inhibition of human SGC7901 cells at 40 ug/ml after 72 hrs by MTT assay. It counts as functional. As to conditions: SGC-7901, 72 h, read-out: GI. Summed up:
(§2)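 Single-concentration screen at 40 µg/mL, reported as % cell growth inhibition. Cells were seeded at 2 × 10⁴ per well, grown to subconfluence, then treated for 72 h at 37 °C in humidified 5% CO₂. MTT was added for 4 h, formazan was dissolved in DMSO, and absorbance was read at 570 nm. Triplicate wells, three independent experiments; 5-FU served as positive control.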
A general note: Formazan colour is commonly taken as a measure of viable cells.

Assay [3] concerns BGC-823. As to the kind of experiment: Growth inhibition of human BGC823 cells at 40 ug/ml after 72 hrs by MTT assay. As to conditions: BGC-823, 72 h, read-out: GI. Format: functional. The essentials: as §2
Assay [4] relates to SGC-7901. As to the kind of experiment: Cytotoxicity against human SGC7901 cells after 72 hrs by MTT assay. Format: functional, cell-based. As to conditions: SGC-7901, 72 h. The essentials:
as §1

Assay [5] relates to NCI-H460. As to the kind of experiment: Growth inhibition of human NCI-H460 cells at 40 ug/ml after 72 hrs by MTT assay. It counts as functional. As to conditions: NCI-H460, 72 h, read-out: GI. The essentials:
as §2

In assay [6] the test system is MCF7. As to the kind of experiment: Growth inhibition of human MCF7 cells at 40 ug/ml after 72 hrs by MTT assay. Format: functional. As to conditions: MCF7, 72 h, read-out: GI. The essentials: as §2
The test system of assay [7] is BGC-823. The assay can be described thus: Cytotoxicity against human BGC823 cells after 72 hrs by MTT assay. Format: functional, cell-based. As to conditions: for IC50: BGC-823, 72 h. Summed up:
as §1

Assay [8] concerns HepG2. As to the kind of experiment: Cytotoxicity against human HepG2 cells after 72 hrs by MTT assay. As to conditions: for IC50: HepG2, 72 h. It counts as functional, cell-based. The essentials:
as §1

The subject of assay [9] is HepG2. As to the kind of experiment: Growth inhibition of human HepG2 cells at 40 ug/ml after 72 hrs by MTT assay. Format: functional. As to conditions: HepG2, 72 h, read-out: GI. The essentials:
as §2

Assay [10] relates to MCF7. The assay can be described thus: Cytotoxicity against human MCF7 cells after 72 hrs by MTT assay. As to conditions: MCF7, 72 h. Format: functional, cell-based. The essentials: as §1

The IC50 is the midpoint of a concentration-inhibition curve. The low end stands for greater potency in that assay, the high end for weaker potency in that assay.

Consider `COc1cc(C2=NOC(C(=O)Nc3c(C)cc(Cl)cc3C(=O)NC3CCCCC3)C2)cc(OC)c1OC` (centres undefined), for which the concentration for half-maximal inhibition (IC50) worked out at 24.7 µM in the assay on NCI-H460 [1]; 36.8 µM in the assay on SGC-7901 [4]; 23.3 µM with BGC-823 [7]; 34.8 µM with HepG2 [8]; 22.4 µM in the assay with MCF7 [10]. Also, the inhibition of growth at 40 µg/mL with SGC-7901 [2] worked out at 60.2%; with BGC-823 [3], 69.7%; in the assay with NCI-H460 [5], 74%; in the assay with MCF7 [6], 62.7%; in the assay on HepG2 [9], 64%. Besides, the Activity result with BGC-823 [7] and with HepG2 [8] was “Dose-dependent effect” each time.
On to `CCN(CC)C(=O)c1cc(Cl)cc(C)c1NC(=O)C1CC(c2ccc(Cl)cc2)=NO1` (centres undefined), for which the IC50 turned out to be 37.5 µM in the assay on NCI-H460 [1]; 37.4 µM in the assay with SGC-7901 [4]; 36.5 µM in the assay with BGC-823 [7]; 37.7 µM in the assay on HepG2 [8]; 34.5 µM in the assay with MCF7 [10]. In addition, the inhibition of growth at 40 µg/mL in the assay with SGC-7901 [2] came out at 76.3%; in the assay with BGC-823 [3], 59.6%; in the assay with NCI-H460 [5], 63.5%; with MCF7 [6], 62.1%; in the assay on HepG2 [9], 59.2%. Further, the Activity entry in the assay with BGC-823 [7] and in the assay on HepG2 [8] was “Dose-dependent effect” throughout.
For `Cc1cc(Cl)cc2c(=O)oc(C3CC(c4ccc(Cl)cc4)=NO3)nc12` (centres undefined), the half-maximal inhibitory concentration (IC50) was found to be 41.9 µM in the assay with NCI-H460 [1]; 68.8 µM in the assay on SGC-7901 [4]; 54.4 µM in the assay on BGC-823 [7]; 43.6 µM with HepG2 [8]; 68.7 µM in the assay with MCF7 [10]. Besides, the inhibition of growth at 40 µg/mL in the assay with SGC-7901 [2] amounted to 35.6%; in the assay on BGC-823 [3], 31.5%; in the assay on NCI-H460 [5], 58.1%; in the assay on MCF7 [6], 37.7%; in the assay on HepG2 [9], 52.4%.
With `CNC(=O)c1cc(Cl)cc(C)c1NC(=O)C1CC(c2ccc(F)cc2)=NO1` (centres undefined), the concentration for half-maximal inhibition (IC50) is 50.3 µM with NCI-H460 [1]; over 100 µM in the assay with SGC-7901 [4]; over 100 µM in the assay on BGC-823 [7]; over 100 µM with HepG2 [8]; over 100 µM in the assay on MCF7 [10]. Moreover, the inhibition of growth at 40 µg/mL with SGC-7901 [2] came to 12.8%; in the assay with BGC-823 [3], 14.6%; with NCI-H460 [5], 42.9%; with MCF7 [6] it was 40.8%; in the assay with HepG2 [9], 26.7%.
